Measurements as given in ChEMBL document CHEMBL3259541, “Synthesis and biological evaluation of antimetastatic agents predicated upon dihydromotuporamine C and its carbocyclic derivatives” (J Med Chem, 2014).

Columns and labels:
[1] = tested on: L3.6pl; experiment: Effect on intracellular ceramide population in human L3.6PL cells assessed as sphingomyelin N22:1 level measured as contribution to total ceramide population at 0.6 uM after 48 hrs incubation by mass spectrometry analysis (reference value: 6.5%); type: functional
[2] = tested on: L3.6pl; experiment: Effect on intracellular ceramide population in human L3.6PL cells assessed as sphingomyelin N20:0 level measured as contribution to total ceramide population at 0.6 uM after 48 hrs incubation by mass spectrometry analysis (reference value: 1.1%); type: functional
[3] = tested on: L3.6pl; experiment: Effect on intracellular ceramide population in human L3.6PL cells assessed as sphingomyelin N14:0 level measured per mg of protein at 0.6 uM after 48 hrs incubation by mass spectrometry analysis (reference value: 0.12 +/- 0.03 nmol); type: functional
[4] = tested on: L3.6pl; experiment: Effect on intracellular ceramide population in human L3.6PL cells assessed as sphingomyelin N15:0 level measured per mg of protein at 0.6 uM after 48 hrs incubation by mass spectrometry analysis (reference value: 0.09 +/- 0.02 nmol); type: functional
[5] = tested on: L3.6pl; experiment: Effect on intracellular ceramide population in human L3.6PL cells assessed as sphingomyelin N16:1 level measured per mg of protein at 0.6 uM after 48 hrs incubation by mass spectrometry analysis (reference value: 0.24 +/- 0.04 nmol); type: functional
[6] = tested on: L3.6pl; experiment: Effect on intracellular ceramide population in human L3.6PL cells assessed as sphingomyelin N16:0 level measured per mg of protein at 0.6 uM after 48 hrs incubation by mass spectrometry analysis (reference value: 3.21 +/- 0.90 nmol); type: functional
[7] = tested on: L3.6pl; experiment: Effect on intracellular ceramide population in human L3.6PL cells assessed as sphingomyelin N17:0 level measured per mg of protein at 0.6 uM after 48 hrs incubation by mass spectrometry analysis (reference value: 0.09 +/- 0.03 nmol); type: functional
[8] = tested on: L3.6pl; experiment: Effect on intracellular ceramide population in human L3.6PL cells assessed as sphingomyelin N18:1 level measured per mg of protein at 0.6 uM after 48 hrs incubation by mass spectrometry analysis (reference value: 0.08 +/- 0.02 nmol); type: functional
[9] = tested on: L3.6pl; experiment: Effect on intracellular ceramide population in human L3.6PL cells assessed as sphingomyelin N18:0 level measured per mg of protein at 0.6 uM after 48 hrs incubation by mass spectrometry analysis (reference value: 0.38 +/- 0.11 nmol); type: functional
[10] = tested on: L3.6pl; experiment: Effect on intracellular ceramide population in human L3.6PL cells assessed as sphingomyelin N19:0 level measured per mg of protein at 0.6 uM after 48 hrs incubation by mass spectrometry analysis (reference value: 0.01 +/- 0.01 nmol); type: functional
[11] = tested on: L3.6pl; experiment: Effect on intracellular ceramide population in human L3.6PL cells assessed as sphingomyelin N20:1 level measured per mg of protein at 0.6 uM after 48 hrs incubation by mass spectrometry analysis (reference value: 0.04 +/- 0.01 nmol); type: functional
[12] = tested on: L3.6pl; experiment: Effect on intracellular ceramide population in human L3.6PL cells assessed as sphingomyelin N20:0 level measured per mg of protein at 0.6 uM after 48 hrs incubation by mass spectrometry analysis (reference value: 0.09 +/- 0.03 nmol); type: functional
[13] = tested on: L3.6pl; experiment: Effect on intracellular ceramide population in human L3.6PL cells assessed as sphingomyelin N21:0 level measured per mg of protein at 0.6 uM after 48 hrs incubation by mass spectrometry analysis (reference value: 0.03 +/- 0.01 nmol); type: functional
[14] = tested on: L3.6pl; experiment: Effect on intracellular ceramide population in human L3.6PL cells assessed as sphingomyelin N22:2 level measured per mg of protein at 0.6 uM after 48 hrs incubation by mass spectrometry analysis (reference value: 0.02 +/- 0.00 nmol); type: functional
[15] = tested on: L3.6pl; experiment: Effect on intracellular ceramide population in human L3.6PL cells assessed as sphingomyelin N23:2 level measured per mg of protein at 0.6 uM after 48 hrs incubation by mass spectrometry analysis (reference value: 0.03 +/- 0.02 nmol); type: functional
[16] = tested on: L3.6pl; experiment: Effect on intracellular ceramide population in human L3.6PL cells assessed as sphingomyelin N23:1 level measured per mg of protein at 0.6 uM after 48 hrs incubation by mass spectrometry analysis (reference value: 0.13 +/- 0.05 nmol); type: functional
[17] = tested on: L3.6pl; experiment: Effect on intracellular ceramide population in human L3.6PL cells assessed as sphingomyelin N23:0 level measured per mg of protein at 0.6 uM after 48 hrs incubation by mass spectrometry analysis (reference value: 0.08 +/- 0.04 nmol); type: functional
[18] = tested on: L3.6pl; experiment: Effect on intracellular ceramide population in human L3.6PL cells assessed as sphingomyelin N24:2 level measured per mg of protein at 0.6 uM after 48 hrs incubation by mass spectrometry analysis (reference value: 0.25 +/- 0.09 nmol); type: functional
[19] = tested on: L3.6pl; experiment: Effect on intracellular ceramide population in human L3.6PL cells assessed as sphingomyelin N24:1 level measured per mg of protein at 0.6 uM after 48 hrs incubation by mass spectrometry analysis (reference value: 0.85 +/- 0.38 nmol); type: functional
[20] = tested on: L3.6pl; experiment: Effect on intracellular ceramide population in human L3.6PL cells assessed as sphingomyelin N24:0 level measured per mg of protein at 0.6 uM after 48 hrs incubation by mass spectrometry analysis (reference value: 0.22 +/- 0.06 nmol); type: functional
[21] = tested on: L3.6pl; experiment: Effect on intracellular ceramide population in human L3.6PL cells assessed as sphingomyelin N25:1 level measured per mg of protein at 0.6 uM after 48 hrs incubation by mass spectrometry analysis (reference value: 0.02 +/- 0.02 nmol); type: functional
[22] = tested on: L3.6pl; experiment: Effect on intracellular ceramide population in human L3.6PL cells assessed as sphingomyelin N26:1 level measured per mg of protein at 0.6 uM after 48 hrs incubation by mass spectrometry analysis (reference value: 0.01 +/- 0.00 nmol); type: functional
[23] = tested on: CHO-MG; experiment: Cytotoxicity against polyamine transporter deficient CHO-MG cells assessed as cell growth after 48 hrs incubation by MTS assay in presence of 1 mM aminoguanidine; type: ADME, cell-based; details: Cricetulus griseus
Outline: (§1)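 CHO and polyamine-transport-deficient CHO-MG* cells pretreated 24 h with 1 mM aminoguanidine, then exposed to compound for 48 h at 37 °C. Triplicate. IC50 taken as 50% growth inhibition. PTS selectivity expressed as the CHO-MG*/CHO IC50 ratio.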

[24] = tested on: CHO; experiment: Cytotoxicity against CHO cells assessed as cell growth after 48 hrs incubation by MTS assay in presence of 1 mM aminoguanidine; type: cell-based; details: Cricetulus griseus; outline: as §1
[25] = tested on: polyamine transporter; experiment: Selectivity ratio of IC50 for polyamine transporter deficient CHO-MG cells to IC50 for CHO cells by MTS assay; type: ADME, cell-based, Cricetulus griseus; details: chinese hamster, polyamine transporter deficient CHO-MG cells and CHO cells; read-out: Ratio IC50; outline: as §1
[26] = Cytotoxicity against human L3.6PL cells assessed as inhibition of cell growth after 48 hrs incubation by MTS assay in presence of 250 uM aminoguanidine treated 24 hrs prior compound addition; type: functional, cell-based; details: for IC50: Homo sapiens, L3.6pl
Outline: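 L3.6pl cells pretreated 24 h with 250 μM aminoguanidine, then incubated with compound for 48 h at 37 °C. Triplicate. IC50 is the concentration giving 50% growth inhibition and IC5 the concentration giving 5% inhibition, both versus untreated control.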

Structure (SMILES)	Activity [1] [%]	Activity [2] [%]	Activity [3] [nmol]	Activity [4] [nmol]	Activity [5] [nmol]	Activity [6] [nmol]	Activity [7] [nmol]	Activity [8] [nmol]	Activity [9] [nmol]	Activity [10] [nmol]	Activity [11] [nmol]	Activity [12] [nmol]	Activity [13] [nmol]	Activity [14] [nmol]	Activity [15] [nmol]	Activity [16] [nmol]	Activity [17] [nmol]	Activity [18] [nmol]	Activity [19] [nmol]	Activity [20] [nmol]	further results
Cl.NCCCNCCCN1CCCCCCCCCCCCCC1	18.6	0.6	0.24	0.15	0.31	4.01	0.14	0.13	0.47	0.02	0.04	0.14	0.04	0.02	0.02	0.15	0.09	0.27	0.99	0.21	Activity [21]: 0.03 nmol; Activity [22]: 0.01 nmol; IC50 [23]: 2.96 µM; IC50 [24]: 2.9 µM; selectivity ratio [25]: 1; IC5 [26]: 0.6 µM; IC50 [26]: 0.99 µM
Cl.NCCCNCCCNCC1CCCCCCCCCCCCCC1	4.6	1.5	0.2	0.17	0.34	4.36	0.16	0.14	0.54	0.02	0.05	0.15	0.04	0.03	0.02	0.17	0.1	0.31	1.1	0.25	Activity [21]: 0.03 nmol; Activity [22]: 0.01 nmol; IC50 [23]: 87.3 µM; IC50 [24]: 82.9 µM; selectivity ratio [25]: 1; IC5 [26]: 80 µM; IC50 [26]: 89.4 µM
